Assay results reported in publication PMC4380538 (Bioorganic & medicinal chemistry, 2015).
“Also recorded” adds a separate entry of the source.

Target: T1, hCCK2R (Homo sapiens, UniProt P32239)
T1 sequence (P32239 1-447): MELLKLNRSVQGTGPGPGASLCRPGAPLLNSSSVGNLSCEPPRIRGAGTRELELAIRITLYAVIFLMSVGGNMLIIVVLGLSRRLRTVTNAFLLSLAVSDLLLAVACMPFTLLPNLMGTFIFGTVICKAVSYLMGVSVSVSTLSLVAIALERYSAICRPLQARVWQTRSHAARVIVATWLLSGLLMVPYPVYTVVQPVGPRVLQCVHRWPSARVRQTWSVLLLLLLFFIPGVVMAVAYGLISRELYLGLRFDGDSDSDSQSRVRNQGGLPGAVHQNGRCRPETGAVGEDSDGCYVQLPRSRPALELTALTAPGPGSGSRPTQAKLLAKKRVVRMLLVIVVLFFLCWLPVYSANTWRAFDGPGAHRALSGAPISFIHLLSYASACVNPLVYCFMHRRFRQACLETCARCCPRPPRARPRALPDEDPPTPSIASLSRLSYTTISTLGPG
Assay: Competitive binding assay
Conditions: against probe 3 (15 nM); concentration range 10^-5 to 10^-12 M
Method in brief: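 HEK-293 cells engineered to overexpress hCCK2R and hMC4R, kept in selective medium and seeded at 240,000 cells/well in six-well plates (~1 × 10^6 cells at 90% confluence). Medium replaced with test compound (10^-5 to 10^-12 M, twelve levels) plus 15 nM Eu-labelled CCK4 probe in binding buffer for 1 h, 37 °C, CO₂. Cells pelleted and washed three times in basic buffer. DELFIA enhancement for 1 h, 37 °C. Supernatant read by TRF. Ki reported with SEM.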

| Structure (SMILES) | Competitive inhibition of probe 3 binding (in words) |
| --- | --- |
| NC(=O)[C@H](CO)NC(=O)CCCCCn1cc(CN(Cc2cn(CCCCCC(=O)N[C@@H](CO)C(N)=O)nn2)Cc2cn(CCCCCC(=O)N[C@@H](CO)C(N)=O)nn2)nn1 [Compound 15] | not competitive inhibitors; also recorded: did not interfere with the binding and uptake of probe 3 |
| NC(=O)[C@H](CO)NC(=O)CCCCCn1cc(COc2cc(OCc3cn(CCCCCC(=O)N[C@@H](CO)C(N)=O)nn3)cc(OCc3cn(CCCCCC(=O)N[C@@H](CO)C(N)=O)nn3)c2)nn1 [Compound 16] | not competitive inhibitors; also recorded: did not interfere with the binding and uptake of probe 3 |
